Measured values reported in ChEMBL document CHEMBL4402549, “Benzothiazole-Based LRRK2 Inhibitors as Wnt Enhancers and Promoters of Oligodendrocytic Fate” (J Med Chem, 2020).

The compounds below were run against T1, Leucine-rich repeat serine/threonine-protein kinase 2 (Homo sapiens, UniProt Q5S007) (assay: Inhibition of wild type human GST-tagged LRRK2 (970 to 2527 residues) expressed in baculovirus expression system assessed as reduction in ADP formation using LRRKtide as substrate measured after 1 hr in presence of ATP by Adapta assay).
In short: (§1)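 Fluorescence immunoassay detecting ADP formed in the kinase reaction. Dose-response run at ten concentrations per compound in two independent experiments. IC50 given ± standard deviation.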

T1 sequence (Q5S007 whole entry, the tested form may be a part): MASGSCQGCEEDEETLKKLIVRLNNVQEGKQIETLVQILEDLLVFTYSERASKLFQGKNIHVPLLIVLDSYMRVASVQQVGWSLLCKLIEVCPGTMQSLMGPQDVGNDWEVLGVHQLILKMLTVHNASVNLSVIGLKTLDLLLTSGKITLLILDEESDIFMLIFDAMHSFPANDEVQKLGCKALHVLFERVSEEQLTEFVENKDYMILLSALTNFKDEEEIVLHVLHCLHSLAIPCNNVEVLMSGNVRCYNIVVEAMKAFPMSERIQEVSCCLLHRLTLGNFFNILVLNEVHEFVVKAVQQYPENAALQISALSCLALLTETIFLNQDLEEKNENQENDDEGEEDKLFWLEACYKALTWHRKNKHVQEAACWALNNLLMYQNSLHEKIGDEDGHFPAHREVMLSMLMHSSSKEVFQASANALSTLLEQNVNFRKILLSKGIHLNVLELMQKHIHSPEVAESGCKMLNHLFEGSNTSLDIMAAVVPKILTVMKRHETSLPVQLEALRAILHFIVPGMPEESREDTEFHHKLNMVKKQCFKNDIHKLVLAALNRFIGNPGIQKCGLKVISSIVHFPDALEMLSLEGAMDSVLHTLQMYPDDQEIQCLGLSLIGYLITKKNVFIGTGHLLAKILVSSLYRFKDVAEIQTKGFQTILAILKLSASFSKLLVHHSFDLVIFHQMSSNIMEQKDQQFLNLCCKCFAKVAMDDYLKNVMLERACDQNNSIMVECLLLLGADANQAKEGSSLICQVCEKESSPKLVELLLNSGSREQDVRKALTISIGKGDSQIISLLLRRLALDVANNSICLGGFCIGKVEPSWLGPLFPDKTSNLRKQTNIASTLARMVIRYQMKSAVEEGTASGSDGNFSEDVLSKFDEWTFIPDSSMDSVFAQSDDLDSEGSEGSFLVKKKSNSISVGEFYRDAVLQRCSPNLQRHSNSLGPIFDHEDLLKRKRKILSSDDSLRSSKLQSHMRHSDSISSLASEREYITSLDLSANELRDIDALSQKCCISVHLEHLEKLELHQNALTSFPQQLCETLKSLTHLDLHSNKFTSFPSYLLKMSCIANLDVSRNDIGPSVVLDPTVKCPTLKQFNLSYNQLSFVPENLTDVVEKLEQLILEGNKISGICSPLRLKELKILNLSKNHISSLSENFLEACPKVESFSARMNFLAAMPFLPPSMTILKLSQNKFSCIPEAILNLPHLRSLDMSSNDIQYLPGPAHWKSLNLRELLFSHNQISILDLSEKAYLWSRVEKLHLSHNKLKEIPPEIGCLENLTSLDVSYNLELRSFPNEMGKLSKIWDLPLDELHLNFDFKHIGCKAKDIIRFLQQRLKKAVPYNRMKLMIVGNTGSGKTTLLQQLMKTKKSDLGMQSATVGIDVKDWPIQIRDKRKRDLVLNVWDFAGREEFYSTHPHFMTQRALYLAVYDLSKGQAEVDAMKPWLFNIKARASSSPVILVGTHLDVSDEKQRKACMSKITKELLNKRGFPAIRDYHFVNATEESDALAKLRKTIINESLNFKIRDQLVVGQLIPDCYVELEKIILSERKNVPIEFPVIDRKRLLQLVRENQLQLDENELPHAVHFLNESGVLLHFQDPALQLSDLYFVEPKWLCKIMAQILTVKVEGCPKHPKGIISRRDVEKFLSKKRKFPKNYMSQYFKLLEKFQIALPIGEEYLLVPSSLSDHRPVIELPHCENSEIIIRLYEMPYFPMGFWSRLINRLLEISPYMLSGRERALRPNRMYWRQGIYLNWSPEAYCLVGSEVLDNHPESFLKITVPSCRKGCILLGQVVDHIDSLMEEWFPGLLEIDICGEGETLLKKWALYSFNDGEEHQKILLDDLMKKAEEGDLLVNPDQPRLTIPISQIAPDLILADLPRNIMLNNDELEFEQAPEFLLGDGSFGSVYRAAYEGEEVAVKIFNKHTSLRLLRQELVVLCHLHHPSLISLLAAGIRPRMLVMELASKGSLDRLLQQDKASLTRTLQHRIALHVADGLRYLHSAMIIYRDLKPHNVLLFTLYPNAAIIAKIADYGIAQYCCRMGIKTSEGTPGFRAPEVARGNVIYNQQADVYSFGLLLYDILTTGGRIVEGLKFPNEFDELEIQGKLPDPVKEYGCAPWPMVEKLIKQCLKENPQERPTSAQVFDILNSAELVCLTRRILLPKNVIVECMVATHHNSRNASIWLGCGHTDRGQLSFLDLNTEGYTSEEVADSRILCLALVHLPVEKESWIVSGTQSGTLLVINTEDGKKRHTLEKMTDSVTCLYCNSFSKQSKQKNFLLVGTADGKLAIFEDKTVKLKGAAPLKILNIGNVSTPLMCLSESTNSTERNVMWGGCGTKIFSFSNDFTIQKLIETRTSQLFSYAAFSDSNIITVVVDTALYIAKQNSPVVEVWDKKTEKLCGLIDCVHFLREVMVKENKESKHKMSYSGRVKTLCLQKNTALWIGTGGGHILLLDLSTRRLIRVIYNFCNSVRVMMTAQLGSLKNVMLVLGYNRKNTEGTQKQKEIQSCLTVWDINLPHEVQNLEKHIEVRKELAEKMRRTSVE

| Compound | IC50 [nM] |
| --- | --- |
| O=C(Nc1nc2ccc(Cl)cc2s1)c1ccc(N2CCOCC2)cc1 | 370 |
| Cc1cc(-c2ccc3nc(Nc4ccccc4)nn3c2)cc(C)c1O | 20 |
| O=C(Nc1nc2ccc(F)cc2s1)c1ccc(Cl)cc1 | 4460 |

These compounds were tested against Leucine-rich repeat serine/threonine-protein kinase 2 (Homo sapiens, UniProt Q5S007, G2019S) (assay: Inhibition of human GST-tagged LRRK2 G2019S mutant (970 to 2527 residues) expressed in baculovirus expression system assessed as reduction in ADP formation using LRRKtide as substrate measured after 1 hr in presence of ATP by Adapta assay).
In short: as §1

Leucine-rich repeat serine/threonine-protein kinase 2 (Homo sapiens, UniProt Q5S007, G2019S), sequence (Q5S007 whole entry G2019S, the tested form may be a part): as the sequence (Q5S007 whole entry, the tested form may be a part) above, with G2019S counted along it

| Compound | IC50 [nM] |
| --- | --- |
| Cc1cc(-c2ccc3nc(Nc4ccccc4)nn3c2)cc(C)c1O | 20 |
| O=C(Nc1nc2ccc(F)cc2s1)c1ccc(Cl)cc1 | 5640 |
| COc1ccc2nc(NC(=O)c3ccc(N4CCOCC4)cc3)sc2c1 | 440 |

The compounds below were run on Leucine-rich repeat serine/threonine-protein kinase 2 (Homo sapiens), Q5S007 [G2019S] (assay: Inhibition of human GST-tagged LRRK2 G2019S mutant (970 to 2527 residues) expressed in baculovirus expression system assessed as reduction in ADP formation at 10 uM using LRRKtide as substrate measured after 1 hr in presence of ATP by Adapta assay relative to control).
In short: (§2)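 Fluorescence immunoassay detecting ADP formed by the kinase reaction. Each compound screened at a single fixed concentration of 10 µM and reported as percent inhibition.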

Leucine-rich repeat serine/threonine-protein kinase 2 (Homo sapiens), Q5S007 [G2019S], sequence (Q5S007 whole entry G2019S, the tested form may be a part): as the sequence (Q5S007 whole entry, the tested form may be a part) above, with G2019S counted along it

| Compound | inhibition [%] |
| --- | --- |
| O=C(Nc1nc2ccc(Cl)cc2s1)c1ccc(N2CCOCC2)cc1 | 50 |
| O=C(Nc1nc2ccc(F)cc2s1)c1ccc(Cl)cc1 | 67 |
| COc1ccc2nc(NC(=O)c3ccc(N4CCOCC4)cc3)sc2c1 | 93 |

What follows are compounds tested against T1, Leucine-rich repeat serine/threonine-protein kinase 2 (assay: Inhibition of wild type human GST-tagged LRRK2 (970 to 2527 residues) expressed in baculovirus expression system assessed as reduction in ADP formation at 10 uM using LRRKtide as substrate measured after 1 hr in presence of ATP by Adapta assay relative to control).
In short: as §2

| Compound | inhibition [%] |
| --- | --- |
| O=C(CCCC(=O)c1ccccc1)Nc1nc2ccc(F)cc2s1 | 11 |
| CS(=O)(=O)c1ccc2nc(NC(=O)c3ccc(N4CCOCC4)cc3)sc2c1 | 77 |
| O=C(Nc1nc2ccc(Cl)cc2s1)c1ccc(N2CCOCC2)cc1 | 60 |
| CCOC(=O)c1ccc2nc(NC(=O)c3ccc(N4CCOCC4)cc3)sc2c1 | 22 |
| COc1ccc2cc(C(=O)Nc3nc4ccc(F)cc4s3)ccc2c1 | 16 |
| Cc1cccc2sc(NC(=O)c3ccc(N4CCOCC4)cc3)nc12 | 18 |
| O=C(Nc1nc2ccc(F)cc2s1)c1ccc(Cl)cc1 | 68 |
| CCCOc1ccc2nc(NC(=O)c3ccc(N4CCOCC4)cc3)sc2c1 | 13 |
| O=C(Nc1nc2c(Cl)cccc2s1)c1ccc(N2CCOCC2)cc1 | 32 |
| COc1ccc2nc(NC(=O)c3ccc(N4CCOCC4)cc3)sc2c1 | 73 |
